Experimental data pooled from the literature.
Target: Casein kinase II subunit alpha (CSNK2A1, Homo sapiens, UniProt P68400)

For `CCN(CC)CCNC(=O)c1c(C)[nH]c(/C=C2\C(=O)Nc3ccc(F)cc32)c1C`, the inhibition was -7% (enzyme activity, inhibitor; 0.3 µM).
`Nc1cnc(N2CCc3cc(S(=O)(=O)Nc4c(F)cc(Cl)cc4F)cc(N4CCCC4=O)c32)nc1` gave a remaining binding of 100% (cell-free assay, competition with immobilised ligand; 1 µM).
With `CCN(CC)c1ccc(C2=NNC(=O)CC2C)cc1[N+](=O)[O-]` (stereo not shown) the remaining activity was 96% (enzyme activity, inhibitor; 10 µM).
`COc1cc(/C=C/C(=O)CC(=O)/C=C/c2ccc(O)c(OC)c2)ccc1O` has an activity vs control of 106% (enzyme activity, inhibitor; 1 µM).
`CN(c1ncccc1CNc1nc(Nc2ccc3c(c2)CC(=O)N3)ncc1C(F)(F)F)S(C)(=O)=O` has an inhibition of 50.7% (enzyme activity, inhibitor; 1 µM).
`Cn1c2c(c3ccc(Cl)c(Cl)c31)C(C#N)C(C)(C)NC2=O` (stereo not shown) gave a ΔTm of 2.6 °C (thermal stability, DSF; 10 µM).
`O=C1NC(=O)c2cc(Nc3ccc(F)cc3)c(Nc3ccc(F)cc3)cc21` gave a remaining signal of 95.7% (cell-free assay, inhibitor; 0.5 µM).
`O=C(O)c1cc(-c2ccc(C3CCNCC3)cc2)c2ccc(-c3ccc(C(F)(F)F)cc3)cc2c1` has a remaining binding of 100% (cell-free assay, competition with immobilised ligand; 1 µM).
`Cc1cnc(NC2CCOCC2)nc1-n1cnc(C(=O)NC(CN)c2cc(F)cc(Cl)c2)c1` (stereo not shown) has a remaining activity of 106% (enzyme activity, inhibitor, radiometric; 1 µM).
The remaining binding of `CN([C@@H]1CCc2c(CC(=O)O)c3ccccc3n2C1)S(=O)(=O)c1ccc(F)cc1` is reported as 82% (cell-free assay, competition with immobilised ligand; 1 µM).
With `C#Cc1cccc(Nc2ncnc3cc(OCCOC)c(OCCOC)cc23)c1` the remaining signal was 78.9% (cell-free assay; 0.5 µM).
`COc1cc(Nc2cnc(C#N)c(O[C@H](C)CN(C)C)n2)ncc1-c1cnn(C)c1` gave a remaining activity of 110% (enzyme activity, inhibitor, radiometric; 1 µM).
`CC(C)(C)c1nc(-c2cccc(NS(=O)(=O)c3c(F)cccc3F)c2F)c(-c2ccnc(N)n2)s1` gave a remaining activity of 85% (enzyme activity, inhibitor, radiometric; 1 µM).
`Cn1c2c(c3ccc(Cl)c(Cl)c31)C(C#N)C1(CCCCC1)NC2=O` (racemic) gave a ΔTm of 0.7 °C (thermal stability, DSF; 10 µM).
With `Cn1cc(Cl)c2c(Oc3c(F)cc(Nc4cc(Cl)nc(N)n4)cc3F)ccnc21` the remaining binding was 98% (cell-free assay, competition with immobilised ligand; 0.1 µM).
`O=C1Nc2ccc(Cl)cc2C1=Cc1cc(Cl)c(O)c(Cl)c1` has a remaining signal of 26.5% (cell-free assay; 0.5 µM).
`Cc1ccc(C(=O)Nc2ccc(CN3CCN(C)CC3)c(C(F)(F)F)c2)cc1C#Cc1cnc2cccnn12` has a remaining activity of 98% (enzyme activity, inhibitor; 23.5 nM).
`CCC1(CC)NC(=O)c2c(c3ccc(Cl)c(Cl)c3n2C)C1C#N` (stereo not shown) has a ΔTm of 0 °C (thermal stability, DSF; 10 µM).
The remaining activity of `O=C(Nc1cnn(-c2csc(C(=O)NC3COC3)c2)c1)Nc1c(F)cccc1Cl` is reported as 90.5% (enzyme activity, inhibitor; 5 µM).
For `CN([C@@H]1CCc2c(CC(=O)O)c3cc(S(C)(=O)=O)ccc3n2C1)S(=O)(=O)c1ccc(F)cc1`, the remaining binding was 91% (cell-free assay, competition with immobilised ligand; 1 µM).
`Oc1cccc(-c2nc(N3CCOCC3)c3oc4ncccc4c3n2)c1` has a remaining activity of 102% (enzyme activity, inhibitor; 10 µM).
The inhibition of `CCCS(=O)(=O)Nc1ccc(F)c(C(=O)c2c[nH]c3ncc(-c4ccc(Cl)cc4)cc23)c1F` is reported as less than 10% (enzyme activity, inhibitor; 1 µM).
The ΔTm of `Cn1c2c(c3ccc(Cl)c(Cl)c31)C(C#N)C1(CCN(C(=O)OC(C)(C)C)CC1)NC2=O` (racemic) is reported as -0.1 °C (thermal stability, DSF; 10 µM).
With `C[C@@H]1CN(c2cc(-c3n[nH]c4ccc(OC5(C)CC5)cc34)ncn2)C[C@H](C)O1` the remaining binding was 66% (cell-free assay, competition with immobilised ligand; 0.1 µM).
The remaining activity of `FC(F)c1nc2ccccc2n1-c1nc(N2CCOCC2)nc(N2CCOCC2)n1` is reported as 54% (enzyme activity, inhibitor; 10 µM).
The activity vs control of `Cc1cc(NC(=O)c2cccc3cc(-c4cccc5[nH]nc(N)c45)ccc23)ccc1F` is reported as 109% (enzyme activity, inhibitor; 0.1 µM).
`O=C1CCc2cc(Nc3cc(OC4CCOCC4)c([N+](=O)[O-])cc3Cl)ccc2N1` has a remaining binding of 84% (cell-free assay, competition with immobilised ligand; 1 µM).
With `Cc1ccc(Nc2nccc(N(C)c3ccc4c(C)n(C)nc4c3)n2)cc1S(N)(=O)=O` the inhibition was -7% (enzyme activity, inhibitor; 10 µM).
`COc1cc2ncnc(Nc3ccc(Oc4ccccc4)c(C)c3C)c2cc1OC` has an inhibition of 5% (enzyme activity, inhibitor; 1 µM).
`C[C@H](NC(=O)c1cnc2n1[C@](C)(Cc1ccc(C#N)cc1)C(=O)N2c1cc(Cl)c(F)c(Cl)c1)C(=O)NC1(c2ccccn2)CC1` has a remaining binding of 81% (cell-free assay, competition with immobilised ligand; 1 µM).
With `Nc1nc(NC2CCCCC2)sc1C(=O)c1ccccc1` the remaining activity was 114% (enzyme activity, inhibitor; 10 µM).
